Source: ChEMBL document CHEMBL4350958, “Rational Design of Short Peptide Variants by Using Kunitzin-RE, an Amphibian-Derived Bioactivity Peptide, for Acquired Potent Broad-Spectrum Antimicrobial and Improved Therapeutic Potential of Commensalism Coinfection of Pathogens” (J Med Chem, 2019)
In brackets after ≈: the same amount, converted by molar mass.

How the values were obtained:
Escherichia coli [1] = assay: Antibacterial activity against Escherichia coli ATCC 25922 measured after 18 to 24 hrs in presence of KCl; type: functional
Escherichia coli [2] = assay: Antibacterial activity against Escherichia coli ATCC 25922 measured after 24 hrs; type: functional
Method in brief: (§1)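 Broth microdilution adapted from NCCLS. Mid-log bacteria were diluted in MHB to a final (0.5–1) × 10^5 CFU mL−1. Peptides were serially diluted in 0.2% BSA and mixed with an equal volume of cells. After 24 h at 37 °C, MIC was read at A492 as the lowest concentration inhibiting 95% of growth. At least three independent experiments, each with three technical replicates.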

Candida albicans [3] = assay: Antifungal activity against Candida albicans cgmcc2.2086 measured after 48 hrs in presence of CaCl by broth microdilution method; type: functional
[4] = Therapeutic index, ratio of MHC10 for hemolytic activity in human RBC to MIC95 against Candida parapsilosis cgmcc2.3989; type: toxicity; conditions: human red blood cells (erythrocytes), read-out: TI
Method in brief: (§2)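 Therapeutic index = MHC divided by MIC. MHC is the lowest concentration giving >10% lysis of human RBC (1 h, 37 °C, 1-128 µM, A576). MIC is 95% growth inhibition by broth microdilution: bacteria in MHB 24 h at 37 °C; Candida in MOPS-buffered RPMI 1640 at (0.5–1) × 10^3 CFU mL−1, 48 h at 28 °C.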

Staphylococcus aureus = assay: Bactericidal activity against Staphylococcus aureus ATCC 29213 incubated for 24 hrs followed by replating on agar plate and measured after overnight incubation; type: functional; conditions: for MBC: ATCC 29213, 24 h, read-out: MBC>99.9
Method in brief: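 After the 24 h, 37 °C MHB microdilution MIC assay, 50 μL from each well was plated on agar and incubated overnight. MBC taken as lowest peptide concentration killing >99.9% of cells. At least three independent experiments, each with three technical replicates.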

Escherichia coli [5] = assay: Antibacterial activity against Escherichia coli ATCC 25922 measured after 18 to 24 hrs in presence of ZnCl2; type: functional
Escherichia coli [6] = assay: Bactericidal activity against Escherichia coli UB1005 incubated for 24 hrs followed by replating on agar plate and measured after overnight incubation; type: functional; conditions: for MBC: UB1005, 24 h, read-out: MBC>99.9
Method in brief: (§3)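 Mid-log bacteria diluted in MHB to (0.5–1) × 10^5 CFU/mL and mixed 1:1 with peptide serially diluted in 0.2% BSA. After 24 h at 37 °C, 50 μL of each mixture was plated on agar and incubated overnight. MBC taken as the lowest concentration killing >99.9% of cells. At least three independent experiments, each with three technical replicates.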

Salmonella typhimurium = assay: Bactericidal activity against Salmonella typhimurium C7731 incubated for 24 hrs followed by replating on agar plate and measured after overnight incubation; type: functional, Salmonella enterica subsp. enterica serovar Typhimurium; conditions: for MBC: Salmonella enterica, C7731, 24 h, read-out: MBC>99.9; for MBC>99.9: Salmonella enterica subsp. enterica serovar Typhimurium; method in brief: as §3
Candida albicans [7] = assay: Fungicidal activity against Candida albicans cgmcc2.2086 incubated for 48 hrs followed by replating on YM agar plate and measured after 48 hrs; type: functional
Method in brief: (§4)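 Yeast diluted in MOPS-buffered RPMI 1640 to (0.5–1) × 10^3 CFU/mL (CLSI M27-A2, modified) and mixed 1:1 with peptide serially diluted in 0.2% BSA. After 48 h at 28 °C, 50 μL per well was plated on YM agar and incubated 48 h at 28 °C. MFC taken as the lowest concentration killing ≥99.9% of cells. Three or more independent experiments, triplicate wells.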

Candida parapsilosis = assay: Fungicidal activity against Candida parapsilosis cgmcc2.3989 incubated for 48 hrs followed by replating on YM agar plate and measured after 48 hrs; type: functional; method in brief: as §4
[8] = Therapeutic index, ratio of MHC10 for hemolytic activity in human RBC to MIC95 against Escherichia coli ATCC 25922; type: toxicity; conditions: human red blood cells (erythrocytes), pooled result: one value given for 9 cell lines, strains, targets or settings, read-out: TI; method in brief: as §2
Escherichia coli [9] = assay: Antibacterial activity against Escherichia coli ATCC 25922 measured after 18 to 24 hrs in presence of CaCl2; type: functional
[10] = test system: Staphylococcus epidermidis; assay: Bactericidal activity against Staphylococcus epidermidis ATCC 12228 incubated for 24 hrs followed by replating on agar plate and measured after overnight incubation; type: functional; conditions: for MBC: ATCC 12228, 24 h, read-out: MBC>99.9; method in brief: as §3
Candida albicans [11] = assay: Antifungal activity against Candida albicans cgmcc2.2086 measured after 48 hrs in presence of ZnCl by broth microdilution method; type: functional
Escherichia coli [12] = assay: Antibacterial activity against Escherichia coli 078 measured after 24 hrs; type: functional; method in brief: as §1
Escherichia coli [13] = assay: Bactericidal activity against Escherichia coli ATCC 25922 incubated for 24 hrs followed by replating on agar plate and measured after overnight incubation; type: functional; conditions: for MBC: ATCC 25922, 24 h, read-out: MBC>99.9
Method in brief: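 After the 24 h, 37 °C MHB microdilution (0.5–1 × 10^5 CFU mL−1 inoculum, peptides diluted in 0.2% BSA), 50 μL from each well was plated on agar and incubated overnight. MBC was taken as the lowest concentration killing >99.9% of cells. Three or more independent experiments, each with triplicate technical replicates.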

[14] = Therapeutic index, ratio of MHC10 for hemolytic activity in human RBC to MIC95 against Staphylococcus aureus ATCC 25923; type: toxicity; conditions: human red blood cells (erythrocytes), read-out: TI; method in brief: as §2
Candida albicans [15] = assay: Antifungal activity against Candida albicans cgmcc2.2086 measured after 48 hrs in presence of KCl by broth microdilution method; type: functional
[16] = Conformational stability in sodium dodecyl sulfate assessed as beta-sheet conformation by measuring absorption spectra at minimum dichroic band at 35 uM by CD spectra analysis; type: physicochemical
Method in brief: (§5)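 CD spectra from 190 to 250 nm of peptide at 35 μM in 10 mM PBS, 30 mM SDS micelles or 50% TFE, recorded in a 1.0-mm quartz cell. Ellipticity was converted to mean residue ellipticity. Three independent scans, each averaged over more than 3 runs.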

[17] = Conformational stability in sodium dodecyl sulfate assessed as beta-sheet conformation by measuring absorption spectra at maximum dichroic band at 35 uM by CD spectra analysis; type: physicochemical; method in brief: as §5

Compound	MIC95 (Escherichia coli [1]) [µM]	MIC95 (Escherichia coli [2]; ATCC 25922, 24 h) [µM]	MIC95 (Candida albicans [3]; cgmcc2.2086, 48 h) [µM]	selectivity ratio [4]	MBC (Staphylococcus aureus) [µM]	MIC95 (Escherichia coli [5]) [µM]	MBC (Escherichia coli [6]) [µM]	MBC (Salmonella typhimurium) [µM]	MFC<=99.9 (Candida albicans [7]) [µM]	MFC<=99.9 (Candida parapsilosis) [µM]	selectivity ratio [8]	MIC95 (Escherichia coli [9]) [µM]	MBC [10] [µM]	MIC95 (Candida albicans [11]; cgmcc2.2086, 48 h) [µM]	MIC95 (Escherichia coli [12]; Escherichia coli, 078, 24 h) [µM]	MBC (Escherichia coli [13]) [µM]	selectivity ratio [14]	MIC95 (Candida albicans [15]; cgmcc2.2086, 48 h) [µM]	Activity [16] [nm]	Wavelength of maximum dichroic band [17] [nm]	other results
H-AARRILRWIFR-NH2	8	4	128	40.3	8	8	4	8	8	16	59.3	16	8	8	4	4	45.2	16			
H-AARIILRFRFR-NH2	16	8	64	50.8	4	4	8	8	16	8	43.5	32	4	8	4	8	128	8	216 to 220	200	
GENTAMICIN	1					1						1									MIC95 (Escherichia coli [2]): 1 µM; MIC95 (Candida albicans [3]): > 128 µM; MBC>99.9 (Staphylococcus aureus): 1 µM; MBC>99.9 (Escherichia coli [6]): 1 µM; MBC>99.9 (Salmonella typhimurium): 2 µM; MBC>99.9 [10]: 2 µM; MIC95 (Candida albicans [11]): > 128 µM; MIC95 (Escherichia coli [12]): 0.5 µM; MBC>99.9 (Escherichia coli [13]): 1 µM; MIC95 (Candida albicans [15]): > 128 µM
H-AARIILRARFR-NH2	8	4	64	25.4	8	4	4	8	32	16	69.1	32	4	16	4	4	90.5	16	216 to 220	200	
H-AARIILRYRFR-NH2	32	8	128	8	8	8	8	8	64	128	47	> 128	4	64	4	16	64	64	216 to 220	200	
H-AARIILRLRFR-NH2	8	4	32	50.8	4	4	8	8	16	8	64	32	4	8	4	8	128	8	216 to 220	200	
POLYMYXIN B	2					2				16		16									MIC95 (Escherichia coli [2]): 2 µM; MIC95 (Candida albicans [3]): > 128 µM; MBC>99.9 (Staphylococcus aureus): 64 µM; MBC>99.9 (Escherichia coli [6]): 2 µM; MBC>99.9 (Salmonella typhimurium): 4 µM; MFC (≥99.9% killing) (Candida albicans [7]): 64 µM; MBC>99.9 [10]: 64 µM; MIC95 (Candida albicans [11]): 32 µM; MIC95 (Escherichia coli [12]): 1 µM; MBC>99.9 (Escherichia coli [13]): 4 µM; MIC95 (Candida albicans [15]): 32 µM
H-AARIILRTRFR-NH2	32	8	> 128	4	32	8	8	32			27.4	> 128	32	> 128	4	16	16	> 128	216 to 220	200	
CC(C)(O/N=C(\C(=O)N[C@@H]1C(=O)N2C(C(=O)[O-])=C(C[n+]3ccccc3)CS[C@H]12)c1csc(N)n1)C(=O)O [CEFTAZIDIME]	2	2 (≈ 1.09 µg/mL)	> 128		16 (≈ 8.75 µg/mL)	2	2 (≈ 1.09 µg/mL)	1 (≈ 0.547 µg/mL)				2	32 (≈ 17.5 µg/mL)	> 128	0.5 (≈ 0.273 µg/mL)	2 (≈ 1.09 µg/mL)		> 128			
